# Activity calls are given as the source filed them. The rule behind the calls is not given here.
# What was measured:
# Pseudomonas aeruginosa [1] = assay: Antibacterial activity against Pseudomonas aeruginosa PAO4069 expressing inducible AmpC; format: functional
# In short: (§1)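 Agar dilution MIC per NCCLS (CLSI) M7-A7 on Mueller-Hinton agar with twofold serial drug dilutions. Inoculum 10^4 CFU per spot, aerobic incubation 18 to 20 h at 35°C. MIC is the lowest concentration preventing visible growth.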
# Escherichia coli [2] = assay: Antibacterial activity against Escherichia coli C600 expressing ESBL TEM6; format: functional
# In short: (§2)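 MIC by agar dilution (CLSI M7-A7) on Mueller-Hinton agar with twofold serial drug dilutions; 10^4 CFU spotted per spot; aerobic incubation 18 to 20 h at 35°C; MIC read as lowest concentration preventing visible growth.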
# Escherichia coli [3] = assay: Antibacterial activity against Escherichia coli C600 expressing ESBL TEM9; format: functional; in short: as §2
# Pseudomonas aeruginosa [4] = assay: Antibacterial activity against Pseudomonas aeruginosa 93; format: functional; in short: as §2
# Escherichia coli [5] = assay: Antibacterial activity against Escherichia coli C600 expressing OXA1; format: functional; in short: as §2
# Pseudomonas aeruginosa [6] = assay: Efficacy against Pseudomonas aeruginosa 93 pulmonary infection in mouse assessed as reduction in bacterial counts at 10 mg/kg, sc; format: functional, organism-based; design: dose 10 mg/kg
# In short: (§3)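 Male ICR mice (4 weeks), made neutropenic with cyclophosphamide 200 mg/kg ip 4 days before infection. Under pentobarbital anesthesia (50 mg/kg iv) they were challenged intranasally with 3.30 log10 CFU of strain 93, grown on tryptic soy agar 35°C 20 h and suspended in saline. Dosed sc twice daily for 3 days from 3 h post-infection. Lung viable counts taken the day after last dose; 6 mice/dose.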
# Pseudomonas aeruginosa [7] = assay: Efficacy against Pseudomonas aeruginosa 93 pulmonary infection in mouse assessed as reduction in bacterial counts at 2 mg/kg, sc; format: functional, organism-based; design: dose 2 mg/kg; in short: as §3
# Pseudomonas aeruginosa [8] = assay: Efficacy against Pseudomonas aeruginosa 93 assessed as reduction in bacterial counts in mouse burn wound infection model at 50 mg/kg, relative to control; format: functional, organism-based; design: dose 50 mg/kg
# In short: (§4)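 Male ICR mice (4 weeks), anesthetized with pentobarbital, received an ethanol flame burn on the shaved back (0.1 ml flaming ethanol applied twice). The wound was inoculated with 4.60 log10 CFU of strain 93. Dosed iv twice daily for 3 days from 3 h post-infection. Lesion viable counts (CFU/g) taken the day after last dose versus untreated controls; 6 mice/dose.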
# Escherichia coli [9] = assay: Antibacterial activity against Escherichia coli C600 expressing ESBL TEM4; format: functional; in short: as §2
# Escherichia coli [10] = assay: Antibacterial activity against Escherichia coli C600 expressing ESBL TEM3; format: functional; in short: as §2
# Escherichia coli [11] = assay: Antibacterial activity against Escherichia coli C600 expressing TEM2; format: functional; in short: as §2
# Escherichia coli [12] = assay: Antibacterial activity against Escherichia coli C600 expressing ESBL OXA2; format: functional; in short: as §2
# Pseudomonas aeruginosa [13] = assay: Efficacy against Pseudomonas aeruginosa 93 assessed as reduction in bacterial counts in mouse urinary tract infection model at 0.5 mg/kg; format: functional, organism-based; design: dose 0.5 mg/kg; conditions: Urine
# In short: (§5)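 Female ICR mice (4 weeks) were denied water 1 day. Under pentobarbital anesthesia they received 4.32 log10 CFU of strain 93 via the […], which was then clamped 5 h. Dosed sc at 5 h post-challenge plus twice daily for 2 days. Bilateral kidney viable counts taken the day after last treatment; 6 mice/dose.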
# Pseudomonas aeruginosa [14] = assay: Efficacy against Pseudomonas aeruginosa 93 assessed as reduction in bacterial counts in mouse urinary tract infection model at 2 mg/kg; format: functional, organism-based; design: dose 2 mg/kg; conditions: Urine; in short: as §5
# Pseudomonas aeruginosa [15] = assay: Antibacterial activity against Pseudomonas aeruginosa FP1380 expressing constitutive AmpC; format: functional; in short: as §2
# Pseudomonas aeruginosa [16] = assay: Antibacterial activity against Pseudomonas aeruginosa PAO1; format: functional; in short: as §1
# Pseudomonas aeruginosa [17] = assay: Efficacy against Pseudomonas aeruginosa 93 assessed as reduction in bacterial counts in mouse burn wound infection model at 10 mg/kg; format: functional, organism-based; design: dose 10 mg/kg; in short: as §4
# Pseudomonas aeruginosa [18] = assay: Antibacterial activity against Pseudomonas aeruginosa PAO4222; format: functional; in short: as §1
# Escherichia coli [19] = assay: Antibacterial activity against Escherichia coli C600 expressing TEM1; format: functional; in short: as §2
# Pseudomonas aeruginosa [20] = assay: Antibacterial activity against Pseudomonas aeruginosa PAO1 after 5 serial passages; format: functional
# In short: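 PAO1 passaged daily for five consecutive days in fresh Mueller-Hinton broth with twofold drug dilution series. Each next inoculum came from the tube at one-fourth the MIC. MIC change was followed across passages.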
# Escherichia coli [21] = assay: Antibacterial activity against Escherichia coli C600 expressing ESBL TEM5; format: functional; in short: as §2
# Pseudomonas aeruginosa [22] = assay: Antibacterial activity against Pseudomonas aeruginosa KG3056 producing MexCD-OprJ efflux pump; format: functional; in short: as §1
# Pseudomonas aeruginosa [23] = assay: Antibacterial activity against Pseudomonas aeruginosa PAO1456 expressing constitutive AmpC; format: functional; in short: as §1
# Escherichia coli [24] = assay: Antibacterial activity against Escherichia coli C600 expressing ESBL CTX-M3; format: functional; in short: as §2
# Escherichia coli [25] = assay: Antibacterial activity against Escherichia coli C600 expressing ESBL SHV3; format: functional; in short: as §2
# Pseudomonas aeruginosa [26] = assay: Antibacterial activity against imipenem-resistant Pseudomonas aeruginosa; format: functional; in short: as §1
# Escherichia coli [27] = assay: Antibacterial activity against Escherichia coli C600 expressing SHV1; format: functional; in short: as §2
# Escherichia coli [28] = assay: Antibacterial activity against Escherichia coli C600 expressing ESBL CTX-M18; format: functional; in short: as §2
# Escherichia coli [29] = assay: Antibacterial activity against Escherichia coli C600; format: functional; in short: as §2
# Escherichia coli [30] = assay: Antibacterial activity against Escherichia coli C600 expressing ESBL TEM7; format: functional; in short: as §2
# Escherichia coli [31] = assay: Antibacterial activity against Escherichia coli C600 expressing ESBL TEM8; format: functional; in short: as §2
# Pseudomonas aeruginosa [32] = assay: Antibacterial activity against Pseudomonas aeruginosa KG4001 producing MexEF-OprN efflux pump; format: functional; in short: as §1
# Escherichia coli [33] = assay: Antibacterial activity against Escherichia coli C600 expressing ESBL SHV2; format: functional; in short: as §2
# Escherichia coli [34] = assay: Antibacterial activity against Escherichia coli C600 expressing ESBL SHV4; format: functional; in short: as §2
# Pseudomonas aeruginosa [35] = assay: Antibacterial activity against ceftazidime-resistant Pseudomonas aeruginosa; format: functional; in short: as §1
# Pseudomonas aeruginosa [36] = assay: Antibacterial activity against Pseudomonas aeruginosa 22029 expressing metallo beta lactamase; format: functional; in short: as §1
# Pseudomonas aeruginosa [37] = assay: Antibacterial activity against Pseudomonas aeruginosa KG2212 producing MexAB-OprM efflux pump; format: functional; in short: as §1
# Pseudomonas aeruginosa [38] = assay: Antibacterial activity against Pseudomonas aeruginosa KG4545 producing MexXY efflux pump; format: functional; in short: as §1
# Pseudomonas aeruginosa [39] = assay: Antibacterial activity against ciprofloxacin-resistant Pseudomonas aeruginosa; format: functional; in short: as §1
# Pseudomonas aeruginosa [40] = assay: Antibacterial activity against Pseudomonas aeruginosa; format: functional; in short: as §1
compound,measurement,setting,value
Cn1c(N)c(NC(=O)NCCN)c[n+]1CC1=C(C(=O)O)N2C(=O)[C@@H](NC(=O)/C(=N\OC(C)(C)C(=O)[O-])c3nsc(N)n3)[C@H]2SC1 [CEFTOLOZANE],MIC,Pseudomonas aeruginosa [1],0.5 µg/mL
same,MIC,Escherichia coli [2],32 µg/mL
same,MIC,Escherichia coli [3],32 µg/mL
same,MIC,Pseudomonas aeruginosa [4],0.25 µg/mL
same,MIC,Escherichia coli [5],0.5 µg/mL
same,Activity,Pseudomonas aeruginosa [6],Active
same,Activity,Pseudomonas aeruginosa [7],Active
same,Activity,Pseudomonas aeruginosa [8],Active
same,MIC,Escherichia coli [9],2 µg/mL
same,MIC,Escherichia coli [10],1 µg/mL
same,MIC,Escherichia coli [11],0.5 µg/mL
same,MIC,Escherichia coli [12],4 µg/mL
same,Activity,Pseudomonas aeruginosa [13],Active
same,Activity,Pseudomonas aeruginosa [14],Active
same,MIC,Pseudomonas aeruginosa [15],4 µg/mL
same,MIC,Pseudomonas aeruginosa [16],0.5 µg/mL
same,Activity,Pseudomonas aeruginosa [17],Active
same,MIC,Pseudomonas aeruginosa [18],0.5 µg/mL
same,MIC,Escherichia coli [19],0.25 µg/mL
same,MIC,Pseudomonas aeruginosa [20],2 µg/mL
same,MIC,Escherichia coli [21],32 µg/mL
same,MIC,Pseudomonas aeruginosa [22],0.25 µg/mL
same,MIC,Pseudomonas aeruginosa [23],1 µg/mL
same,MIC,Escherichia coli [24],16 µg/mL
same,MIC,Escherichia coli [25],32 µg/mL
same,MIC,Pseudomonas aeruginosa [26],0.5 µg/mL
same,MIC50,Pseudomonas aeruginosa [26],0.5 µg/mL
same,MIC90,Pseudomonas aeruginosa [26],1 µg/mL
same,MIC,Escherichia coli [27],0.5 µg/mL
same,MIC,Escherichia coli [28],16 µg/mL
same,MIC,Escherichia coli [29],0.25 µg/mL
same,MIC,Escherichia coli [30],32 µg/mL
same,MIC,Escherichia coli [31],16 µg/mL
same,MIC,Pseudomonas aeruginosa [32],0.5 µg/mL
same,MIC,Escherichia coli [33],32 µg/mL
same,MIC,Escherichia coli [34],16 µg/mL
same,MIC50,Pseudomonas aeruginosa [35],2 µg/mL
same,MIC90,Pseudomonas aeruginosa [35],4 µg/mL
same,MIC,Pseudomonas aeruginosa [36],> 128 µg/mL
same,MIC,Pseudomonas aeruginosa [37],0.5 µg/mL
same,MIC,Pseudomonas aeruginosa [38],0.5 µg/mL
same,MIC50,Pseudomonas aeruginosa [39],1 µg/mL
same,MIC90,Pseudomonas aeruginosa [39],2 µg/mL
same,MIC50,Pseudomonas aeruginosa [40],0.5 µg/mL
same,MIC90,Pseudomonas aeruginosa [40],1 µg/mL
O=C(O)c1cn(C2CC2)c2cc(N3CCNCC3)c(F)cc2c1=O [CIPROFLOXACIN],MIC50,Pseudomonas aeruginosa [26],1 µg/mL
same,MIC90,Pseudomonas aeruginosa [26],8 µg/mL
same,MIC50,Pseudomonas aeruginosa [35],2 µg/mL
same,MIC90,Pseudomonas aeruginosa [35],64 µg/mL
same,MIC50,Pseudomonas aeruginosa [39],8 µg/mL
same,MIC90,Pseudomonas aeruginosa [39],64 µg/mL
same,MIC50,Pseudomonas aeruginosa [40],0.25 µg/mL
same,MIC90,Pseudomonas aeruginosa [40],8 µg/mL

# Reference: ChEMBL document CHEMBL1142065, “In vitro and in vivo activities of a new cephalosporin, FR264205, against Pseudomonas aeruginosa” (2007)
